Test results: ChEMBL document CHEMBL3585255, “The Cephalostatins. 24. Isolation, Structure, and Cancer Cell Growth Inhibition of Cephalostatin 20” (2015)

Key:
Type in all cases: functional
[1] = system: NCI-H460; assay: Cytotoxicity against human NCI-H460 cells after 48 hrs by sulforhodamine B assay; details: NCI-H460, 48 h
How it was run: (§1)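 Cells in RPMI1640 with 5% fetal bovine serum were plated in 96-well plates and incubated 24 h before serial dilutions of compound were added. After 48 h exposure, cells were fixed with trichloroacetic acid and stained with sulforhodamine B, and optical density was read on a plate reader. GI50, the concentration giving 50% reduction in net protein increase, was calculated from the OD data.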

[2] = system: MCF7; assay: Cytotoxicity against human MCF7 cells after 48 hrs by sulforhodamine B assay; details: MCF7, 48 h; how it was run: as §1
[3] = system: SF-268; assay: Cytotoxicity against human SF268 cells after 48 hrs by sulforhodamine B assay; details: SF-268, 48 h; how it was run: as §1
[4] = system: DU-145; assay: Cytotoxicity against human DU145 cells after 48 hrs by sulforhodamine B assay; details: DU-145, 48 h; how it was run: as §1
[5] = Cytotoxicity against human KM20L2 cells after 48 hrs by sulforhodamine B assay; details: KM-20L2, 48 h; how it was run: as §1
[6] = Cytotoxicity against human BxPC3 cells after 48 hrs by sulforhodamine B assay; details: BXPC-3, 48 h; how it was run: as §1

In the case of `C[C@@H]1[C@H]2C[C@@H]3O[C@@]34[C@]3(O)CC[C@H]5Cc6nc7c(nc6C[C@]5(C)C3=CC(=O)[C@]24CO[C@]12OC(C)(C)[C@@H](C)[C@H]2O)C[C@@H]1CC[C@H]2C3=C[C@@H]4O[C@]5(O[C@](C)(CO)C[C@H]5O)[C@@H](C)[C@]4(O)[C@@]3(C)[C@H](O)C[C@@H]2[C@@]1(C)C7` [CEPHALOSTATIN 15], the GI50 [1] is reported as 68 nM, the GI50 [2] is reported as 45 nM and the GI50 [3] is reported as 63 nM. The GI50 [4] was 140 nM, the GI50 [5] was 63 nM and the GI50 [6] was 50 nM.

In the case of `CO[C@H]1c2nc3c(nc2C[C@@H]2CC[C@H]4C5=C[C@@H]6O[C@]7(O[C@](C)(CO)C[C@H]7O)[C@@H](C)[C@]6(O)[C@@]5(C)[C@H](O)C[C@@H]4[C@]21C)C[C@@]1(C)[C@@H](CC[C@H]2C4=CC[C@@H]5[C@H](C)[C@@]6(OC[C@]45C(=O)C[C@@H]21)OC(C)(C)C[C@H]6O)C3` [CEPHALOSTATIN 18], the GI50 [1] is reported as 2.8 nM, the GI50 [2] is reported as 3.3 nM and the GI50 [3] is reported as 7.8 nM. The GI50 [4] was 20 nM, the GI50 [5] was 3.1 nM and the GI50 [6] was 3.3 nM.

Work on `C[C@H]1[C@@H](O)C2(Oc3cc4c(c5c3[C@H](C[C@H]5O)[C@@H]2C)CC[C@H]2Cc3nc5c(nc3C[C@]42C)C[C@@H]2CC[C@H]3C4=C[C@@H]6O[C@@]7(C[C@]6(O)[C@@]4(C)[C@H](O)C[C@@H]3[C@@]2(C)C5)O[C@](C)(CO)C[C@H]7O)OC1(C)C` (stereo partly drawn) [CEPHALOSTATIN 5] yielded a GI50 [1] of 150 nM, a GI50 [2] of 340 nM and a GI50 [3] of 440 nM. It also gave a GI50 [4] of 120 nM, a GI50 [5] of 100 nM and a GI50 [6] of 330 nM.

Compound `C[C@@H]1[C@H]2CC=C3[C@@H]4CC[C@H]5Cc6nc7c(nc6C[C@]5(C)[C@@]4(O)CC(=O)[C@@]32CO[C@]12OC(C)(C)C[C@H]2O)C[C@@H]1CC[C@H]2C3=C[C@@H]4O[C@@]5(CC[C@](C)(O)CO5)[C@@H](C)[C@]4(O)[C@@]3(C)[C@H](O)C[C@@H]2[C@@]1(C)C7` [CEPHALOSTATIN 16] has a GI50 [1] of 0.64 nM, a GI50 [2] of 1.1 nM and a GI50 [3] of 5.2 nM. It also gave a GI50 [4] of 12 nM, a GI50 [5] of 0.6 nM and a GI50 [6] of 0.44 nM.

Work on `C[C@@H]1C[C@]2(O[C@H]3C=C4[C@@H]5CC[C@H]6Cc7nc8c(nc7C[C@]6(C)[C@H]5C[C@@H](O)[C@]4(CO)[C@H]3[C@@H]2C)C[C@@H]2CC[C@H]3C4=C[C@@H]5O[C@]6(O[C@](C)(CO)C[C@H]6O)[C@@H](C)[C@]5(O)[C@@]4(C)[C@H](O)C[C@@H]3[C@@]2(C)C8)OC1(C)C` [CEPHALOSTATIN 8] yielded a GI50 [1] of 15 nM, a GI50 [2] of 26 nM and a GI50 [3] of 150 nM. For the same compound, the GI50 [4] was > 1100 nM, the GI50 [5] was 47 nM and the GI50 [6] was 26 nM.

With `C[C@@H]1[C@]2(O[C@H]3C=C4[C@@H]5CC[C@H]6Cc7nc8c(nc7C[C@]6(C)[C@H]5C[C@@H](O)[C@]4(C)[C@]31O)C[C@@H]1CC[C@H]3C4=C[C@@H]5O[C@]6(O[C@](C)(CO)C[C@H]6O)[C@@H](C)[C@]5(O)[C@@]4(C)[C@H](O)C[C@@H]3[C@@]1(C)C8)O[C@](C)(CO)C[C@H]2O` [CEPHALOSTATIN 12] the GI50 [1] was 37 nM, the GI50 [2] was 33 nM and the GI50 [3] was 150 nM. It also gave a GI50 [4] of 440 nM, a GI50 [5] of 38 nM and a GI50 [6] of 31 nM.

`CO[C@H]1c2nc3c(nc2C[C@@H]2CC[C@H]4C5=C[C@@H]6O[C@]7(O[C@](C)(CO)C[C@H]7O)[C@@H](C)[C@]6(O)[C@@]5(C)[C@H](O)C[C@@H]4[C@]21C)C[C@@]1(C)[C@@H](CC[C@H]2C4=CC[C@@H]5[C@H](C)[C@@]6(OC[C@]45C(=O)C[C@@]21O)OC(C)(C)C[C@H]6O)C3` [CEPHALOSTATIN 10] gave a GI50 [1] of 0.6 nM, a GI50 [2] of 1.4 nM and a GI50 [3] of 3.7 nM. The GI50 [4] was 8.5 nM, the GI50 [5] was 0.7 nM and the GI50 [6] was 1.3 nM.

For `C[C@@H]1[C@]2(O[C@H]3C=C4[C@@H]5CC[C@H]6Cc7nc8c(nc7C[C@]6(C)[C@H]5C[C@@H](O)[C@]4(C)[C@]31O)C[C@@H]1CC[C@H]3C4=CC[C@@H]5[C@H](C)[C@@]6(OC[C@]45C(=O)C[C@@H]3[C@@]1(C)C8)OC(C)(C)C[C@H]6O)O[C@](C)(CO)C[C@H]2O` [CEPHALOSTATIN 1], the GI50 [1] was 0.044 nM, the GI50 [2] was 0.099 nM and the GI50 [3] was 1.6 nM. The GI50 [4] was 0.11 nM, the GI50 [5] was 0.066 nM and the GI50 [6] was 0.044 nM.

Compound `C[C@@H]1[C@]2(O[C@H]3C=C4[C@@H]5CC[C@H]6Cc7nc8c(nc7C[C@]6(C)[C@H]5C[C@@H](O)[C@]4(C)[C@]31O)C[C@@H]1CC[C@H]3C4=C[C@@H]5O[C@]6(CC[C@](C)(O)CO6)C[C@]5(O)[C@@]4(C)[C@H](O)C[C@@H]3[C@@]1(C)C8)O[C@](C)(CO)C[C@H]2O` [CEPHALOSTATIN 7] has a GI50 [1] of 8.2 nM, a GI50 [2] of 50 nM and a GI50 [3] of 110 nM. The GI50 [4] was 470 nM, the GI50 [5] was 48 nM and the GI50 [6] was 5 nM.

`C[C@@H]1[C@]2(O[C@H]3C=C4[C@@H]5CC[C@H]6Cc7nc8c(nc7C[C@]6(C)[C@H]5C[C@@H](O)[C@]4(C)[C@]31O)C[C@@H]1CC[C@H]3C4=CC[C@@H]5[C@H](C)[C@@]6(OC[C@]45C(=O)C[C@]3(O)[C@@]1(C)C8)OC(C)(C)[C@@H](C)[C@H]6O)O[C@](C)(CO)C[C@H]2O` [CEPHALOSTATIN 3] gave a GI50 [1] of 0.043 nM, a GI50 [2] of 0.032 nM and a GI50 [3] of 0.58 nM. It also gave a GI50 [4] of 0.16 nM, a GI50 [5] of 0.096 nM and a GI50 [6] of 0.043 nM.

For `C[C@@H]1[C@]2(O[C@H]3C=C4[C@@H]5CC[C@H]6Cc7nc8c(nc7C[C@]6(C)[C@H]5C[C@@H](O)[C@]4(C)[C@]31O)C[C@@H]1CC[C@H]3C4=CC[C@@H]5[C@H](C)[C@@](O)([C@H](O)CC(C)(C)O)OC[C@]45C(=O)C[C@]3(O)[C@@]1(C)C8)O[C@](C)(CO)C[C@H]2O`, the GI50 [1] was 6 nM, the GI50 [2] was 22 nM and the GI50 [3] was 36 nM. For the same compound, the GI50 [4] was 210 nM, the GI50 [5] was 7.2 nM and the GI50 [6] was 16 nM.

`C[C@@H]1[C@H]2CC=C3[C@H]4CC[C@H]5Cc6nc7c(nc6C[C@]5(C)[C@@]4(O)CC(=O)[C@@]32CO[C@]12OC(C)(C)C[C@H]2O)C[C@@H]1CC[C@H]2C3=C[C@@H]4O[C@]5(O[C@](C)(CO)C[C@H]5O)[C@@H](C)[C@]4(O)[C@@]3(C)[C@H](O)C[C@@H]2[C@@]1(C)C7` [CEPHALOSTATIN 17] showed a GI50 [1] of 0.46 nM, a GI50 [2] of 0.43 nM and a GI50 [3] of 2.7 nM. The GI50 [4] was 3.3 nM, the GI50 [5] was 0.58 nM and the GI50 [6] was 0.36 nM.

`C[C@@H]1[C@]2(O[C@H]3C=C4[C@@H]5CC[C@H]6Cc7nc8c(nc7C[C@]6(C)[C@H]5C[C@@H](O)[C@]4(C)[C@]31O)C[C@@H]1CC[C@H]3C4=C[C@@H]5O[C@]6(O[C@](C)(CO)C[C@H]6O)[C@@H](C)[C@]5(O)[C@@]4(C)[C@H](O)C[C@@H]3[C@@]1(C)[C@H]8O)O[C@](C)(CO)C[C@H]2O` [CEPHALOSTATIN 13] showed a GI50 [1] of 370 nM, a GI50 [2] of 290 nM and a GI50 [3] of 340 nM. It also gave a GI50 [4] of 1100 nM, a GI50 [5] of 470 nM and a GI50 [6] of 310 nM.

Work on `CO[C@H]1c2nc3c(nc2C[C@@H]2CC[C@H]4C5=CC[C@@H]6[C@@H](C)[C@]7(OC[C@]56C(=O)C[C@@H]4[C@]21C)OC(C)(C)C[C@H]7O)C[C@@]1(C)[C@@H](CC[C@H]2C4=C[C@@H]5O[C@]6(O[C@](C)(CO)C[C@H]6O)[C@@H](C)[C@]5(O)[C@@]4(C)[C@H](O)C[C@@H]21)C3` [CEPHALOSTATIN 11] yielded a GI50 [1] of 5.4 nM, a GI50 [2] of 4.1 nM and a GI50 [3] of 27 nM. The GI50 [4] was 23 nM, the GI50 [5] was 6.3 nM and the GI50 [6] was 4.9 nM.

For `CO[C@H]1c2nc3c(nc2C[C@@H]2CC[C@H]4C5=CC[C@@H]6[C@H](C)[C@@]7(OC[C@]56C(=O)C[C@@H]4[C@]21C)OC(C)(C)C[C@H]7O)C[C@@]1(C)[C@@H](CC[C@H]2C4=C[C@@H]5O[C@]6(O[C@](C)(CO)C[C@H]6O)[C@@H](C)[C@]5(O)[C@@]4(C)[C@H](O)C[C@@H]21)C3` [CEPHALOSTATIN 19], the GI50 [1] was 5.3 nM, the GI50 [2] was 7.4 nM and the GI50 [3] was 78 nM. It also gave a GI50 [4] of 30 nM, a GI50 [5] of 6.1 nM and a GI50 [6] of 3.9 nM.

Work on `C[C@@H]1[C@H]2C[C@@H]3O[C@@]34[C@]3(O)CC[C@H]5Cc6nc7c(nc6C[C@]5(C)C3=CC(=O)[C@]24CO[C@]12OC(C)(C)C[C@H]2O)C[C@@H]1CC[C@H]2C3=C[C@@H]4O[C@]5(O[C@](C)(CO)C[C@H]5O)[C@@H](C)[C@]4(O)[C@@]3(C)[C@H](O)C[C@@H]2[C@@]1(C)C7` [CEPHALOSTATIN 14] yielded a GI50 [1] of 32 nM, a GI50 [2] of 28 nM and a GI50 [3] of 80 nM. For the same compound, the GI50 [4] was 130 nM, the GI50 [5] was 35 nM and the GI50 [6] was 35 nM.

For `C[C@@H]1[C@]2(O[C@H]3C=C4[C@@H]5CC[C@H]6Cc7nc8c(nc7C[C@]6(C)[C@H]5C[C@@H](O)[C@]4(C)[C@]31O)C[C@@H]1CC[C@H]3C4=CC[C@@H]5[C@H](C)[C@@]6(OC[C@]45C(=O)C[C@]3(O)[C@@]1(C)C8)OC(C)(C)C[C@H]6O)O[C@](C)(CO)C[C@H]2O` [CEPHALOSTATIN 2], the GI50 [1] was 0.0056 nM, the GI50 [2] was 0.022 nM and the GI50 [3] was 0.12 nM. For the same compound, the GI50 [4] was 0.11 nM, the GI50 [5] was 0.006 nM and the GI50 [6] was 0.022 nM.

With `C[C@H]1[C@H]2C[C@@H](O)c3c4c(cc(c32)OC12OC(C)(C)C[C@H]2O)[C@@]1(C)Cc2nc3c(nc2C[C@@H]1CC4)C[C@@]1(C)[C@@H](CC[C@H]2C4=C[C@@H]5O[C@@]6(C[C@]5(O)[C@@]4(C)[C@H](O)C[C@@H]21)O[C@](C)(CO)C[C@H]6O)C3` (stereo partly drawn) [CEPHALOSTATIN 6] the GI50 [1] was 320 nM, the GI50 [2] was 550 nM and the GI50 [3] was 610 nM. The GI50 [4] was > 1100 nM, the GI50 [5] was 390 nM and the GI50 [6] was 380 nM.
